Laboratory results published in ChEMBL document CHEMBL4414577, “Discovery of Pyrrolo[2,3-b]pyridine (1,7-Dideazapurine) Nucleoside Analogues as Anti-Trypanosoma cruzi Agents” (J Med Chem, 2019).
Calls of active or inactive are those of the source. The calls are words filed in the database; no cut-off is given here.

Experiments:
[1] = Selectivity index, ratio for EC50 for human MRC5 SV2 cells to EC50 for Trypanosoma cruzi Tulahuen CL2 amastigotes infected in human MRC5 SV2 cells; type: toxicity, cell-based; settings: read-out: Ratio EC50
L929 = test: Cytotoxicity against mouse L929 cells assessed as reduction in cell viability; type: cell-based
Trypanosoma cruzi [2] = test: Antitrypanosomal activity against Trypanosoma cruzi Tulahuen CL2 amastigotes infected in human MRC5 SV2 cells incubated for 7 days by chlorophenol red beta-D-galactopyranoside substrate based spectrophotometric assay; type: functional, organism-based; settings: Tulahuen CL2, MRC-5 SV2, 168 h
In short: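 Intracellular amastigotes of β-galactosidase-expressing Tulahuen strain grown in MRC-5 fibroblast host cells. EC50 in μM given as mean and SEM of two or three independent experiments; some values come from a single determination.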

[3] = Cytotoxicity against human MRC5 SV2 cells assessed as reduction in cell viability incubated for 3 days by resazurin dye based assay; settings: MRC-5 SV2, 72 h
Trypanosoma cruzi [4] = test: Antitrypanosomal activity against bloodstream form of Trypanosoma cruzi Y trypomastigotes measured after 24 hrs by Neubauer chamber-based light microscopic analysis; type: functional, organism-based
Trypanosoma cruzi [5] = test: In vivo antitrypanosomal activity against Trypanosoma cruzi Y trypomastigotes infected in Swiss mouse assessed as mouse survival at 100 mg/kg, po administered once daily via gavage for 5 days starting from 5 days post-infection and measured daily up to 40 days post-infection; type: functional, organism-based
In short: (§1)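 Male Swiss Webster mice (18-20 g, 4-5 weeks) infected i.p. with 10⁴ Y-strain bloodstream trypomastigotes; six per group. Oral gavage from 5 dpi for 5 consecutive days: test compound at 25 mg/kg b.i.d. (2.0 mg/mL in 10% EtOH, 0.1 M citrate pH 3.02), benznidazole at 100 mg/kg s.i.d. Parasites counted in 5 μL tail blood to 30 dpi; mortality followed daily to 40 dpi.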

Trypanosoma cruzi [6] = test: In vivo antitrypanosomal activity against Trypanosoma cruzi Y trypomastigotes infected in Swiss mouse assessed as reduction in parasitemia at 100 mg/kg, po administered once daily via gavage for 5 days starting from 5 days post-infection and measured 8 days post-infection by light microscopic method relative to control; type: functional; set-up: scale not given: the % may be the effect or the level left; in short: as §1
[7] = Toxicity in Swiss Webster mouse infected with Trypanosoma cruzi Y trypomastigotes assessed as body weight loss at 100 mg/kg, po administered once daily for 5 days with 2 days interval for 3 cycles; type: organism-based; settings: in vivo
In short: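 Y-strain-infected male Swiss Webster mice were dosed orally for 15 days (three rounds of 5 days, 2 drug-free days between) starting at 5 dpi. Regimens were 25 mg/kg b.i.d. or benznidazole 100 mg/kg s.i.d. Weight loss was recorded as a sign of toxicity, with mortality checked daily up to 53 dpi. There were six mice per group.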

Trypanosoma cruzi [8] = test: In vivo antitrypanosomal activity against Trypanosoma cruzi Y trypomastigotes infected in Swiss mouse assessed as reduction in parasitemia at 100 mg/kg, po administered once daily for 5 days with 2 days interval for 3 cycles and measured 9 days post-infection by light microscopy; type: functional, organism-based
In short: (§2)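 Male Swiss Webster mice infected i.p. with 10⁴ Y-strain bloodstream trypomastigotes; six per group. Oral gavage from 5 dpi for 15 days (three 5-day rounds, 2 days off): test compound 25 mg/kg b.i.d., benznidazole 100 mg/kg s.i.d. Parasites counted in 5 μL tail blood to 30 dpi; mortality followed to 53 dpi.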

Trypanosoma cruzi [9] = test: In vivo antitrypanosomal activity against Trypanosoma cruzi Y trypomastigotes infected in Swiss mouse assessed as mouse survival at 100 mg/kg, po administered once daily for 5 days with 2 days interval for 3 cycles and measured […]; type: functional, organism-based; in short: as §2
Trypanosoma cruzi [10] = test: In vivo antitrypanosomal activity against Trypanosoma cruzi Y trypomastigotes infected in Swiss mouse assessed as reduction in parasitemia at 100 mg/kg, po administered once daily via gavage for 5 days starting from 5 days post-infection in presence of cyclophosphamide by light microscopic method; type: functional, organism-based
Trypanosoma cruzi [11] = test: In vivo antitrypanosomal activity against Trypanosoma cruzi Y trypomastigotes infected in Swiss mouse assessed as reduction in parasitemia at 100 mg/kg, po administered once daily via gavage for 5 days starting from 5 days post-infection and measured up to 30 days post-infection by light microscopic method relative to control; type: functional; set-up: scale not given: the % may be the effect or the level left; in short: as §1
[12] = Cytotoxicity against Swiss mouse primary cardiac cells assessed as reduction in cell viability incubated for 24 hrs by PrestoBlue dye based colorimetry
Trypanosoma cruzi [13] = test: In vivo antitrypanosomal activity against Trypanosoma cruzi Y trypomastigotes infected in Swiss mouse assessed as reduction in parasitemia at 100 mg/kg, po administered once daily for 5 days with 2 days interval for 3 cycles and measured up to 30 days post-infection by light microscopy relative to control; type: functional, organism-based; in short: as §2
Trypanosoma cruzi [14] = test: In vivo antitrypanosomal activity against Trypanosoma cruzi Y trypomastigotes infected in Swiss mouse assessed as reduction in parasitemia at 100 mg/kg, po administered once daily for 5 days with 2 days interval for 3 cycles in presence of cyclophosphamide by light microscopy; type: functional, organism-based
[15] = Toxicity in Swiss Webster mouse infected with Trypanosoma cruzi Y trypomastigotes assessed as appearance of clinical symptoms at 100 mg/kg, po administered once daily via gavage for 5 days starting from 5 days post-infection and measured daily up to 40 days post-infection; type: organism-based; settings: in vivo
In short: (§3)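 Male Swiss Webster mice were infected i.p. with 10⁴ Y-strain trypomastigotes and treated by oral gavage for 5 days from 5 dpi. Regimens were 25 mg/kg b.i.d. (10% EtOH/citrate vehicle) or benznidazole 100 mg/kg s.i.d. Body weight and visual clinical signs were monitored, with daily mortality checks up to 40 dpi. There were six mice per group.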

Trypanosoma cruzi [16] = test: Antitrypanosomal activity against Trypanosoma cruzi Y amastigotes infected in Swiss mouse primary cardiac cells incubated for 168 hrs with media replenishment for every 48 hrs followed by compound washout and measured after 168 hrs by light microscopic method; type: functional, organism-based
In short: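 Cardiac cells plated 24 h, then infected 24 h at 37 °C with Y-strain bloodstream trypomastigotes (parasite:host 10:1) and washed. Serial dilutions (up to 5 µM) for 168 h at 37 °C, drug medium renewed every 48 h. PBS rinse, 168 h drug-free. Giemsa-stained; infected cells and parasites per cell scored in 200 cells. EC50 from infection-index inhibition; two experiments, duplicate.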

[17] = Toxicity in Swiss Webster mouse infected with Trypanosoma cruzi Y trypomastigotes assessed as body weight loss at 100 mg/kg, po administered once daily via gavage for 5 days starting from 5 days post-infection and measured daily up to 40 days post-infection; type: organism-based; settings: in vivo; in short: as §3

C=Cc1cn([C@@H]2O[C@H](CO)[C@@H](O)[C@H]2O)c2nccc(N)c12
selectivity ratio [1]: > 79 | EC50 (L929): > 200 µM | EC50 (Trypanosoma cruzi [2]): 0.81 µM | EC50 [3]: > 64 µM | EC50 (Trypanosoma cruzi [4]): > 50 µM

Nc1ccnc2c1c(C1CCCCC1)cn2[C@@H]1O[C@H](CO)[C@@H](O)[C@H]1O
EC50 (Trypanosoma cruzi [2]): > 64 µM | EC50 [3]: > 64 µM

Nc1ccnc2c1ccn2[C@@H]1O[C@H](CO)[C@@H](O)[C@H]1O
selectivity ratio [1]: 7.9 | EC50 (Trypanosoma cruzi [2]): 2.27 µM | EC50 [3]: 17.9 µM

O=C(Cn1ccnc1[N+](=O)[O-])NCc1ccccc1 [BENZNIDAZOLE]
EC50 (L929): > 200 µM | Activity (Trypanosoma cruzi [5]): Active | Activity (Trypanosoma cruzi [6]): 100% | Activity [7]: Non-Toxic | EC50 (Trypanosoma cruzi [2]): 2.36 µM | Activity (Trypanosoma cruzi [8]): Active | Activity (Trypanosoma cruzi [9]): inactive | Activity (Trypanosoma cruzi [10]): inactive | Activity (Trypanosoma cruzi [11]): 100% | EC50 [12]: > 400 µM | Activity (Trypanosoma cruzi [13]): Active | EC50 (Trypanosoma cruzi [4]): 5.7 µM | Activity (Trypanosoma cruzi [14]): inactive | Activity [15]: Non-Toxic | EC50 (Trypanosoma cruzi [16]): 2.7 µM | Activity [17]: Non-Toxic

Nc1ccnc2c1c(Cl)cn2[C@@H]1O[C@H](CO)[C@@H](O)[C@H]1O
selectivity ratio [1]: > 337 | EC50 (L929): > 200 µM | EC50 (Trypanosoma cruzi [2]): 0.19 µM | EC50 [3]: > 64 µM | EC50 [12]: > 400 µM | EC50 (Trypanosoma cruzi [4]): > 50 µM

Nc1ccnc2c1c(I)cn2[C@H]1C[C@H](O)[C@@H](CO)O1
EC50 (Trypanosoma cruzi [2]): > 64 µM | EC50 [3]: > 64 µM

Nc1ccnc2c1c(-c1ccccc1)cn2[C@@H]1O[C@H](CO)[C@@H](O)[C@H]1O
EC50 (Trypanosoma cruzi [2]): > 64 µM | EC50 [3]: > 64 µM

OC[C@H]1O[C@@H](n2cc(I)c3c(Cl)ccnc32)[C@H](O)[C@@H]1O
selectivity ratio [1]: 1 | EC50 (Trypanosoma cruzi [2]): 2.14 µM | EC50 [3]: 2.18 µM

C[C@H]1O[C@@H](n2cc(I)c3c(N)ccnc32)[C@H](O)[C@@H]1O
EC50 (Trypanosoma cruzi [2]): > 64 µM | EC50 [3]: > 64 µM

Nc1ccnc2c1c([N+](=O)[O-])cn2[C@@H]1O[C@H](CO)[C@@H](O)[C@H]1O
selectivity ratio [1]: > 1.3 | EC50 (Trypanosoma cruzi [2]): 47.7 µM | EC50 [3]: > 64 µM

Nc1ccnc2c1c(-c1cccs1)cn2[C@@H]1O[C@H](CO)[C@@H](O)[C@H]1O
selectivity ratio [1]: > 1.7 | EC50 (Trypanosoma cruzi [2]): 36.9 µM | EC50 [3]: > 64 µM

Nc1ccnc2c1c(F)cn2[C@@H]1O[C@H](CO)[C@@H](O)[C@H]1O
selectivity ratio [1]: > 7.3 | EC50 (Trypanosoma cruzi [2]): 8.8 µM | EC50 [3]: > 64 µM

Cc1cn([C@@H]2O[C@H](CO)[C@@H](O)[C@H]2O)c2nccc(N)c12
selectivity ratio [1]: 45 | EC50 (L929): > 200 µM | EC50 (Trypanosoma cruzi [2]): 1.14 µM | EC50 [3]: 51.6 µM | EC50 (Trypanosoma cruzi [4]): > 50 µM

Nc1ccnc2[nH]cc(I)c12
EC50 (Trypanosoma cruzi [2]): > 64 µM | EC50 [3]: > 64 µM

Nc1ccnc2c1c(C(F)(F)F)cn2[C@@H]1O[C@H](CO)[C@@H](O)[C@H]1O
selectivity ratio [1]: 0.47 | EC50 (Trypanosoma cruzi [2]): 1.56 µM | EC50 [3]: 0.73 µM

OC[C@H]1O[C@@H](n2cc(I)c3cccnc32)[C@H](O)[C@@H]1O
selectivity ratio [1]: > 30 | EC50 (L929): > 200 µM | EC50 (Trypanosoma cruzi [2]): 1.75 µM | EC50 [3]: 52.9 µM | EC50 (Trypanosoma cruzi [4]): 36.3 µM

Nc1ccnc2c1c(C#Cc1ccccc1)cn2[C@@H]1O[C@H](CO)[C@@H](O)[C@H]1O
EC50 (Trypanosoma cruzi [2]): > 64 µM | EC50 [3]: > 64 µM

Nc1ccnc2c1c(/C=C/c1ccccc1)cn2[C@@H]1O[C@H](CO)[C@@H](O)[C@H]1O
EC50 (Trypanosoma cruzi [2]): > 64 µM | EC50 [3]: > 64 µM

Nc1ccnc2c1c(-c1ccc(Cl)cc1)cn2[C@@H]1O[C@H](CO)[C@@H](O)[C@H]1O
EC50 (Trypanosoma cruzi [2]): > 64 µM | EC50 [3]: > 64 µM

Nc1ccnc2c1c(C1=CCCCC1)cn2[C@@H]1O[C@H](CO)[C@@H](O)[C@H]1O
EC50 (Trypanosoma cruzi [2]): > 64 µM | EC50 [3]: > 64 µM

Cc1ccnc2c1c(I)cn2[C@@H]1O[C@H](CO)[C@@H](O)[C@H]1O
selectivity ratio [1]: 0.29 | EC50 (Trypanosoma cruzi [2]): 7.98 µM | EC50 [3]: 2.29 µM

Nc1ncnc2c1c(I)cn2[C@@H]1O[C@H](CO)[C@@H](O)[C@H]1O [IODOTUBERCIDIN]
selectivity ratio [1]: 6.7 | EC50 (Trypanosoma cruzi [2]): 0.8 µM | EC50 [3]: 5.35 µM

N#Cc1cn([C@@H]2O[C@H](CO)[C@@H](O)[C@H]2O)c2nccc(N)c12
selectivity ratio [1]: 4.6 | EC50 (Trypanosoma cruzi [2]): 4 µM | EC50 [3]: 18.5 µM

C#Cc1cn([C@@H]2O[C@H](CO)[C@@H](O)[C@H]2O)c2nccc(N)c12
selectivity ratio [1]: 730 | EC50 (L929): > 200 µM | EC50 (Trypanosoma cruzi [2]): 0.08 µM | EC50 [3]: 59 µM | EC50 (Trypanosoma cruzi [4]): 40.5 µM

Nc1ccnc2c1c(Br)cn2[C@@H]1O[C@H](CO)[C@@H](O)[C@H]1O
selectivity ratio [1]: > 320 | EC50 (Trypanosoma cruzi [2]): 0.2 µM | EC50 [3]: > 64 µM

CCc1cn([C@@H]2O[C@H](CO)[C@@H](O)[C@H]2O)c2nccc(N)c12
EC50 (Trypanosoma cruzi [2]): > 64 µM | EC50 [3]: > 64 µM

Nc1ccnc2c1c(I)cn2[C@@H]1O[C@H](CO)C[C@H]1O
EC50 (Trypanosoma cruzi [2]): > 64 µM | EC50 [3]: > 64 µM

Nc1ccnc2c1c(-c1ccccn1)cn2[C@@H]1O[C@H](CO)[C@@H](O)[C@H]1O
EC50 (Trypanosoma cruzi [2]): > 64 µM | EC50 [3]: > 64 µM
